Data set [1] deals with T1, L-lysine-epsilon aminotransferase (Mycobacterium tuberculosis) (UniProt P9WQ77).
T1 sequence (whole entry): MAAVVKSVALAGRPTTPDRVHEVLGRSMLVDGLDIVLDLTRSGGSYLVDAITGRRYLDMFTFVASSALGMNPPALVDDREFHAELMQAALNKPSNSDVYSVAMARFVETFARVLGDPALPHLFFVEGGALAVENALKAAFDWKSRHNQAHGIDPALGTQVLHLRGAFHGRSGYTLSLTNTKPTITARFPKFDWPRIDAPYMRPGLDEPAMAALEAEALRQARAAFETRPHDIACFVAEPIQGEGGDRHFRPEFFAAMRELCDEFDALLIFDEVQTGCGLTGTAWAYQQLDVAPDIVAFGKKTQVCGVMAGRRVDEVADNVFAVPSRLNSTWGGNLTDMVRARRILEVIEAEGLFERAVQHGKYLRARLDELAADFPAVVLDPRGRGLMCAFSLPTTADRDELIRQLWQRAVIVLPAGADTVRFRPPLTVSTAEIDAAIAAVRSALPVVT
The experiment in a line: Inhibition of Mycobacterium tuberculosis LAT at 25 uM.

The subject of data set [2] is Mycobacterium tuberculosis H37Rv. Put plainly: Inhibition of Mycobacterium tuberculosis ADH assessed as decrease in conversion of L-alanine to pyruvate at 25 uM by measuring NADH by spectrophotometry.
Data set [3] can be described thus: Inhibition of Mycobacterium tuberculosis ADH assessed as decrease in conversion of L-alanine to pyruvate by measuring NADH by spectrophotometry. On the set-up: species or system Mycobacterium tuberculosis H37Rv. In short, it runs like this:
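Mtb L-AlaDH oxidative deamination of L-alanine to pyruvate at 37 °C. NADH formation read at 340 nm. Compounds tested from 25 µM to 0.5 µM. Background read from the reaction mixture without enzyme. IC50 values calculated from the concentration series.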

For data set [4], the system named is Mycobacterium tuberculosis. The experiment in a line: Antimycobacterial activity against dormant stage of Mycobacterium tuberculosis H37Rv assessed as reduction in bacterial growth under nutrient starved conditions at 10 ug/ml for 7 days measured after 28 days. In kind it is functional. In short, it runs like this: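 H37Rv grown in 7H9/OADC, washed twice and resuspended in PBS, then held in sealed bottles at 37 °C for 6 weeks. Starved cultures exposed to compound at 10 ug/ml for 7 days. Cells diluted 10-fold serially to 10^-6 in 7H9/OADC and plated in triplicate. Incubated 28 days at 37 °C without agitation; wells with visible growth scored positive and MPN calculated.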

Data set [5] deals with Mycobacterium tuberculosis. Put plainly: Antimycobacterial activity against Mycobacterium tuberculosis H37Rv after 7 days by MABA. It counts as functional. The settings on record: 168 h. In outline: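 M. tuberculosis H37Rv inoculum taken from fresh LJ medium, resuspended in 7H9-S (7H9, 0.1% casitone, 0.5% glycerol, OADC), adjusted to McFarland No. 1 and diluted 1:20. Serial two-fold drug dilutions in 7H9-S, with growth and sterile controls. Incubated 7 days at 37 °C in normal atmosphere, then alamar blue added and incubated overnight. MIC = lowest concentration preventing the blue-to-pink change.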

Data set [6] is described as follows: Cytotoxicity against mouse RAW264.7 cells assessed as inhibition of cell proliferation at 50 ug/ml after 48 hrs by MTT assay. In kind it is toxicity. In outline:
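RAW 264.7 mouse macrophages grown in RPMI with 10% FBS and penicillin/streptomycin, then seeded at about 5000 cells/well on poly-L-lysine-coated plates. Pre-incubated 24 h at 37 °C, 5% CO2, then exposed to compound for 48 h. MTT (0.5 mg/ml) added for 3 h and formazan read at 595 nm.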
A general note: Tetrazolium assays rely on reduction of a dye to a coloured formazan, in cell work by metabolically active cells.

Data set [7] has as its system Mycobacterium tuberculosis. The experiment in a line: Antimycobacterial activity against Mycobacterium tuberculosis H37Rv after 6 days by resazurin assay. The settings on record: 144 h. It counts as functional. For orientation: Alamar Blue is a resazurin reagent that responds to reducing activity.
In data set [8] the test system is Mycobacterium tuberculosis. Put plainly: Binding affinity to Mycobacterium tuberculosis ADH assessed as change in melting temperature by Sypro orange dye based differential scanning fluorimetry. In short, it runs like this: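 Thermal shift assay on Mtb L-AlaDH (100 µg/ml, 10 µl) in 100 mM HEPES-NaOH pH 7.8 with 6 µl of 15× Sypro Orange; compounds added in <10% DMSO. Samples equilibrated 3 min at 25 °C, then ramped to 95 °C in 0.1 °C steps. Tm taken as the lowest point of the first-derivative plot; shift measured against the native protein.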

Values after ≈ are worked out from the molar mass of the structure shown.

For orientation: inhibition means how much of the control response was suppressed. For orientation: IC50 means the concentration that gives 50% inhibition. In general, MIC refers to the lowest concentration found to suppress growth. Read a high MIC as a less susceptible organism. Take `Cc1ccc(Nc2nc(-c3ccccc3)nc3sc4c(c23)CCCC4)c(C)c1`: the inhibition was < 50% in data set [1] and 50% in data set [2]. Besides, the IC50 in data set [3] worked out at 9.96 µM. Further, in data set [4], the “fold change (FC)” value was >1. Moreover, the MIC in data set [5] was 16.2 µM (≈ 6.25 µg/mL). The inhibition at 48 h, 50 ug/ml in data set [6] came out at 7.97%.

As for `Cc1ccc(Nc2nc(C3CC3)nc3sc4c(c23)CCCC4)c(C)c1`, the inhibition in data set [1] was < 50%; in data set [2], 50%. Also, in data set [3], the IC50 worked out at 9 µM. Further, the “fold change (FC)” value in data set [4] is recorded as >1. This molecule also displayed an MIC in data set [5] of 71.5 µM (≈ 25 µg/mL). Besides, in data set [6], the inhibition at 48 h, 50 ug/ml was found to be 23.9%.

As for `Cc1ccc(C)c(Nc2nc(C3CC3)nc3sc4c(c23)CCCC4)c1`, the inhibition is < 50% in data set [1] and 50% in data set [2]. Also, the 50% inhibitory concentration (IC50) in data set [3] was 2.07 µM. In addition, the “fold change (FC)” value in data set [4] is >1. The MIC in data set [5] came out at 35.8 µM (≈ 12.5 µg/mL). In addition, the inhibition at 48 h, 50 ug/ml in data set [6] came to 16.3%.

`CCc1nc(Nc2ccc(OC)cc2)c2c3c(sc2n1)CCCC3`: the inhibition in data set [1] is < 50%; in data set [2], 50%. Further, in data set [3], the IC50 was 4.68 µM. Also, in data set [4], the “fold change (FC)” value is given as >1. This molecule also yielded a minimal inhibitory concentration (MIC) in data set [5] of 73.7 µM (≈ 25 µg/mL). For the same molecule, the inhibition at 48 h, 50 ug/ml in data set [6] was determined as 15.2%.

Turning to `CCc1nc(Nc2ccccc2)c2c3c(sc2n1)CCCC3`, the inhibition in data set [1] was < 50%; in data set [2] it was 50%. Moreover, the IC50 in data set [3] was found to be 15.1 µM. Moreover, in data set [4], the “fold change (FC)” value is listed as >1. In data set [5], this molecule gave an MIC of 20.2 µM (≈ 6.25 µg/mL). Further, the inhibition at 48 h, 50 ug/ml in data set [6] was determined as 7.82%.

`Cc1cccc(-c2nc(Nc3ccncn3)c3c(C)csc3n2)n1` had an MIC in data set [7] of 0.76 µM (≈ 0.254 µg/mL).

As to `CCc1nc(Nc2ccc(Br)cc2)c2c3c(sc2n1)CCCC3`, the inhibition is < 50% in data set [1] and 50% in data set [2]. For the same molecule, the IC50 in data set [3] worked out at 6.54 µM. Besides, the “fold change (FC)” value in data set [4] is >1. 32.2 µM (≈ 12.5 µg/mL) was the least that counted as inhibitory in data set [5] (MIC). For the same molecule, the inhibition at 48 h, 50 ug/ml in data set [6] stood at 12.6%.

As for `CCc1nc(Nc2ccc(C)cc2)c2c3c(sc2n1)CCCC3`, the inhibition in data set [1] is < 50%; in data set [2], 50%. For the same molecule, in data set [3], the IC50 worked out at 3.26 µM. Besides, in data set [4], the “fold change (FC)” value is >1. Besides, the minimum inhibitory concentration (MIC) in data set [5] came to 77.3 µM (≈ 25 µg/mL). For the same molecule, the inhibition at 48 h, 50 ug/ml in data set [6] was 15.6%.

As usually defined, the ΔTm is the change in melting temperature against a reference sample. With `CCc1nc(NCCc2ccccc2)c2c3c(sc2n1)CCCC3`, the inhibition in data set [1] was < 50%; in data set [2], 50%. The IC50 in data set [3] is 1.82 µM. For the same molecule, the “fold change (FC)” value in data set [4] is listed as >1. Further, in data set [5], the MIC amounted to 37 µM (≈ 12.5 µg/mL). For the same molecule, the ΔTm in data set [8] was 1.4 °C. Further, the inhibition at 48 h, 50 ug/ml in data set [6] was 25.2%.

`Brc1ccc(Nc2nc(C3CC3)nc3sc4c(c23)CCCC4)cc1`: the inhibition was < 50% in data set [1] and 50% in data set [2]. For the same molecule, the IC50 in data set [3] is 8.93 µM. Moreover, the “fold change (FC)” value in data set [4] is >1. Further, in data set [5], the MIC came to 15.6 µM (≈ 6.25 µg/mL). For the same molecule, in data set [6], the inhibition at 48 h, 50 ug/ml amounted to 33.4%.
